In ChEMBL document CHEMBL4190337, “Design, Synthesis, and Antibacterial Activity of a Multivalent Polycationic Calix[4]arene-NO Photodonor Conjugate” (ACS Med Chem Lett, 2017):
The source made the active and inactive calls. No cut-off for these calls is given here.

How the values were obtained:
Staphylococcus aureus [1] = test: Bactericidal activity against Staphylococcus aureus ATCC 6538 assessed as reduction in bacterial count at 0.25 mM after 30 mins under dark condition by time kill assay relative to control; format: functional; parameters: scale not given: the % may be the effect or the level left
In short: (§1)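 Time-kill assay with the agent at 0.25 mM final in 5% EtOH/PBS, made from a 0.5 mM solution in 10% EtOH/PBS. Samples ran in duplicate, kept in the dark or illuminated, alongside PBS and 5% EtOH/PBS vehicle controls. Viable bacteria were counted as CFU/mL at set times and expressed as % and log reduction.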

Staphylococcus aureus [2] = test: Bactericidal activity against Staphylococcus aureus ATCC 6538 assessed as reduction in bacterial count at 0.25 mM irradiated with 450 mW xenon light after 10 mins by time kill assay relative to control; format: functional; parameters: scale not given: the % may be the effect or the level left; in short: as §1
Staphylococcus aureus [3] = test: Bactericidal activity against Staphylococcus aureus ATCC 6538 assessed as reduction in bacterial count at 0.25 mM irradiated with 450 mW xenon light after 20 mins by time kill assay relative to control; format: functional; parameters: scale not given: the % may be the effect or the level left; in short: as §1
Escherichia coli [4] = test: Bactericidal activity against Escherichia coli ATCC 10536 assessed as reduction in colony forming units at 0.25 mM irradiated with 450 mW xenon light after 30 mins by time kill assay; format: functional; parameters: scale not given: the % may be the effect or the level left; in short: as §1
Staphylococcus aureus [5] = test: Bactericidal activity against Staphylococcus aureus ATCC 6538 assessed as log reduction in colony forming units at 0.25 mM irradiated with 450 mW xenon light after 20 mins by time kill assay; format: functional; in short: as §1
[6] = Cytotoxicity against human skin fibroblasts at 0.25 mM irradiated with 450 mW xenon light measured after 30 mins; details: 0.5 h, 250 µM
[7] = Drug metabolism in MeOH/PBS solution assessed as […] release at 40 uM irradiated with 60 mW laser light by amperometric detection assay; format: functional
In short: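 NO release was profiled in MeOH/PBS (20/80) at 40 µM under visible light irradiation (λexc = 405 nm), using an optically matched solution of a model NO photodonor for comparison.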

[8] = Drug metabolism in MeOH/PBS solution assessed as […] release by measuring shift in maximum absorption wavelength at 40 uM irradiated with 60 mW laser light by UV-vis absorption spectra analysis; format: functional
Staphylococcus aureus [9] = test: Bactericidal activity against Staphylococcus aureus ATCC 6538 assessed as log reduction in colony forming units at 0.25 mM after 30 mins under dark condition by time kill assay; format: functional; in short: as §1
Staphylococcus aureus [10] = test: Bactericidal activity against Staphylococcus aureus ATCC 6538 assessed as log reduction in colony forming units at 0.25 mM irradiated with 450 mW xenon light after 10 mins by time kill assay; format: functional; in short: as §1
Staphylococcus aureus [11] = test: Bactericidal activity against Staphylococcus aureus ATCC 6538 assessed as reduction in bacterial count at 0.25 mM irradiated with 450 mW xenon light up to 30 mins by time kill assay; format: functional, organism-based; in short: as §1
Escherichia coli [12] = test: Bactericidal activity against Escherichia coli ATCC 10536 assessed as reduction in bacterial count at 0.25 mM after 30 mins under dark condition by time kill assay; format: functional, organism-based; in short: as §1
Escherichia coli [13] = test: Bactericidal activity against Escherichia coli ATCC 10536 assessed as log reduction in colony forming units at 0.25 mM irradiated with 450 mW xenon light after 30 mins by time kill assay; format: functional; in short: as §1
[14] = Drug metabolism in MeOH/PBS solution assessed as […] release at 170 uM irradiated with 60 mW laser light by amperometric detection assay; format: functional
In short: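 NO release followed during continuous visible-light irradiation at λexc 405 nm of optically matched solutions in MeOH/PBS (20/80), with the model donor at 170 µM; release profile recorded over irradiation time.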

Row | SMILES | Activity (Staphylococcus aureus [1]) [%] | Activity (Staphylococcus aureus [2]) [%] | Activity (Staphylococcus aureus [3]) [%] | Activity (Escherichia coli [4]) [%] | Activity (Staphylococcus aureus [5]) [log10CFU/ml] | Activity [6] [%] | Drug metabolism [7] | Drug metabolism [8] | Activity (Staphylococcus aureus [9]) [log10CFU/ml] | Activity (Staphylococcus aureus [10]) [log10CFU/ml] | Activity (Staphylococcus aureus [11]) | Activity (Escherichia coli [12]) | Activity (Escherichia coli [13]) [log10CFU/ml] | Drug metabolism [14]
1 | C[N+](C)(CCO)CCCOc1c2cc(CNc3ccc([N+](=O)[O-])c(C(F)(F)F)c3)cc1Cc1cc(CNc3ccc([N+](=O)[O-])c(C(F)(F)F)c3)cc(c1O)Cc1cc(CNc3ccc([N+](=O)[O-])c(C(F)(F)F)c3)cc(c1OCCC[N+](C)(C)CCO)Cc1cc(CNc3ccc([N+](=O)[O-])c(C(F)(F)F)c3)cc(c1O)C2.[Br-].[Br-] | 98.9 | 99.2 | >99.95 | 93.5 | >3.31 | < 15 | Metabolite detected | Metabolite detected | 1.96 | 2.1 | Active | inactive | 1.2 | –
2 | NCCCNc1ccc([N+](=O)[O-])c(C(F)(F)F)c1 | – | – | – | – | – | – | – | – | – | – | – | – | – | Metabolite detected
